Screens from PubChem BioAssay.
Cl transport mod: KCC2 cotransporter modulators, thallium flux, primary screen, cell-based, HEK293 KCC2, FluoZin-2 fluorescence, MLSMR. Solute carrier family 12 member 5 (Homo sapiens), Q9H2X9. KCC2 cells, thallium flux FluoZin-2 fluorescence. hit rate 2.2% among 190,000. B-score of Tl+ flux slope (higher = more flux/activation; lower = inhibition) at 10 µM;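 active means thallium flux slope and its plate-corrected score both differing from the plate sample mean at a set confidence after two filtering rounds, in either direction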;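 further: slope of fluorescence scaled to starting intensity during 10 to 20 s after thallium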
Target sequence (Q9H2X9 whole entry, looked up): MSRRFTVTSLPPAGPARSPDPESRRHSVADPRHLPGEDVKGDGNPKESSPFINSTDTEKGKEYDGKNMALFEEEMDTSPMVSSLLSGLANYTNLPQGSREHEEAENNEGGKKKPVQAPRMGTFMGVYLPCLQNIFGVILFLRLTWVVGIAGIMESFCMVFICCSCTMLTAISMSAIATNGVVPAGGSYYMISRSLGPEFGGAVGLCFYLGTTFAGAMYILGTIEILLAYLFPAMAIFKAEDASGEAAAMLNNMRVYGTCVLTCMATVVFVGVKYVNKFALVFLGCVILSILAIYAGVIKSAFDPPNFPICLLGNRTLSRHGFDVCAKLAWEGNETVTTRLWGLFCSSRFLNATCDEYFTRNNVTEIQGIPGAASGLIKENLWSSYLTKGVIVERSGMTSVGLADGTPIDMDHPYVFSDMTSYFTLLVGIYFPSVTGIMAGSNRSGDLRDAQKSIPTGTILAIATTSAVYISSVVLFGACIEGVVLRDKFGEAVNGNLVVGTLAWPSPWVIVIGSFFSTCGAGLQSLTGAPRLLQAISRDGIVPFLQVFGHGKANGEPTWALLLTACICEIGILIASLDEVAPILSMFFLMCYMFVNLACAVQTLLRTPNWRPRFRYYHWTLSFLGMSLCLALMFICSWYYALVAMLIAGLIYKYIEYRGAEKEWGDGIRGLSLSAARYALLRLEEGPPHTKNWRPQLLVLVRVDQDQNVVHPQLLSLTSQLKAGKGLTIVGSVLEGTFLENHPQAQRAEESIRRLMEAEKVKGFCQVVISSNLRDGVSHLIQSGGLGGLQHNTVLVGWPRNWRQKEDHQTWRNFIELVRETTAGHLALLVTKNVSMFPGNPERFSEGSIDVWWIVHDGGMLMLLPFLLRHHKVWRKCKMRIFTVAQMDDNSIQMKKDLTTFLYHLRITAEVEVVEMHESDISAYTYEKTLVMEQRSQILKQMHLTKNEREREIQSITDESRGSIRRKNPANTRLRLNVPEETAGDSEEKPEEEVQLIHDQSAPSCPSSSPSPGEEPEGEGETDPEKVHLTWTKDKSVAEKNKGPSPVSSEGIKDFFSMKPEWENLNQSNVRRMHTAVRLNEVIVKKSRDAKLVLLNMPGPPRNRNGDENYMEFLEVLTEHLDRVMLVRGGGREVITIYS
KCNQ1 block: inhibitors of human KCNQ1 channel, primary screen, cell-based, thallium flux, high-throughput. Potassium voltage-gated channel subfamily KQT member 1 (Homo sapiens), P51787. CHO-K1 KCNQ1, FluxOR thallium flux fluorescence; hits give high values. B-score at 10 µM. hit rate 1.3% among 310,000. AID 2642, 2010;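 active means compounds whose thallium flux B-score, printed positive for inhibition, exceeds three library SD while starting fluorescence stays within three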;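 further: channel opened by potassium depolarization with thallium stimulus after 20 min compound exposure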
KCNQ1 pot: potentiators or activators of KCNQ1 channel, primary screen, cell-based, thallium flux, high-throughput; CHO-K1 KCNQ1, thallium flux FluxOR fluorescence; hits give high values; hit rate 0.35% among 310,000; AID 2648, 2010; B-score at 10 µM; Potassium voltage-gated channel subfamily KQT member 1 (Homo sapiens), P51787;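 active means fluorescence ratio B-score, a plate-corrected score, at least three library SD, with initial intensity B-score within 5 SD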
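Schedule – 37 °C overnight plating, 90-min dark dye load, 20-min compound pretreatment · System – stable KCNQ1 CHO-K1 line · Probe or stimulus – thallium- and potassium-containing depolarizing buffer · Measured by – kinetic FluxOR fluorescence, 10 s baseline plus 110 s post-stimulus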
hERG protect: hERG rescue from dofetilide block, primary screen, cell-based, CHO-hERG, FluxOR thallium flux, dofetilide IC70; dofetilide IC70 present; activation (rescue from dofetilide block), less the hit threshold, % at 10 µM; hit rate 0.51% among 310,000; AID 1511, 2009;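 active means activation above the mean of controls blocked by dofetilide plus 5 SD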;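 further: thallium influx through hERG after potassium depolarization seen as dye fluorescence rise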
KCNK9 block: KCNK9 potassium channel inhibitors, primary screen, HEK293 cells, thallium flux. Potassium channel subfamily K member 9 (Homo sapiens), Q9NPC2. FluxOR thallium flux fluorescence; hits give low values. B-score at 10 µM. hit rate 1.2% among 310,000. AID 488922, 2010;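 active means ratio B-score over 3 SD below the library mean, with starting fluorescence within 5 SD of its mean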;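 further: negative B-score means less thallium flux so channel inhibition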
KCNK3 block: human KCNK3 channel inhibitors, primary screen, CHO cells, FluxOR thallium flux, B-score | hit rate 0.84% among 340,000 | FluxOR fluorescence; hits give low values | Potassium channel subfamily K member 3 (Homo sapiens), O14649 | B-score at 10 µM;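 active means B-score under library mean minus 4 SD, starting fluorescence ratio at most library mean plus 5 SD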;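 further: more negative B-score means stronger inhibition of thallium flux through KCNK3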
KCNK3 confirm: retest of human KCNK3 channel inhibitors, confirmation, CHO cells, FluxOR thallium flux, triplicate | AID 651638, 2012 | FluxOR fluorescence; 0% buffer, 100% carvedilol maximal block | hit rate 99% among 2,400 | ratio percent of control, % at 10 µM | shares compounds with KCNK3 block;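 active means ratio percent of control, averaged over triplicates, above buffer control mean plus 5 SD, cut at about 64% in these data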;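 further: ratio is the fluorescence rise from min to max over baseline after thallium stimulus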
KCNK3 uninduced: thallium flux inhibition in non-induced cells, primary screen, counter-screen for KCNK3 inhibitor project, cell-based, non-induced KCNK3 line, FluxOR thallium, triplicate | shares compounds with KCNK3 block | non-induced KCNK3 parental cells; hits give low values | thallium flux ratio (lower = more inhibition) at 10 µM | hit rate 40% among 2,400;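 active means thallium flux ratio, averaged over three wells, more than 5 SD below the buffer control mean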;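 further: host cells are CHO cells without KCNK3 induction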
Hits are given with their value; - = inactive; . = not tested or not shown. Sampled rows, rich in hits. Any-hit rate of the full collection: about 4.1%.

SMILES	Cl transport mod	KCNQ1 block	KCNQ1 pot	hERG protect	KCNK9 block	KCNK3 block	KCNK3 confirm	KCNK3 uninduced
Cc1ccc(C)c(C(=O)COC(=O)c2c(-c3ccccc3)noc2C)c1	.	.	.	.	.	-14	136	-
COCC(=O)Nc1nc2ccccc2s1	-	-	-	-	-	-	.	.
COC(=O)c1ccc2c(c1C(=O)OC)CN(S(=O)(=O)C(C)(C)C)[C@@H]2CCO	.	.	.	.	.	-	.	.
CCOc1ccccc1NC1=C(Cl)C(=O)N(Cc2ccccc2)C1=O	-	-	-	-	-	-8.8	117	0.15
CC(=O)c1c(C)[nH]c(C(=O)CN(C)CC(=O)Nc2ccccc2Cl)c1C	.	.	.	.	.	-	.	.
COc1ccc(Br)cc1CNC(=O)c1ccc2c(c1)N(C)CCS2	.	-	-	-	-	-10	106	-
COc1ccc(C2CC(c3cccs3)=NN2C(=O)CSc2nc(=O)n3ccc(C)cc3n2)cc1 (stereo not drawn)	.	-	-	-	-	-	.	.
COCCN(C(=O)COC(=O)c1c(NC(C)=O)sc(C)c1C)c1c(N)n(Cc2ccccc2)c(=O)[nH]c1=O	.	-	-	-	-	-9.4	97	-
O=C(OCC#CCSc1nc2ccccc2o1)c1cc2ccccc2o1	-	-	-	-	-	-11	105	0.15
Cc1ccc(NC(=O)/C=C/c2ccco2)cc1S(=O)(=O)N1CCCCCC1	.	-	-	-	-	-9.4	124	0.12
Cc1nc(NCc2ccc(S(N)(=O)=O)cc2)c2c(C)c(C)sc2n1	.	-	-	-	-	-	.	.
CC(=O)Nc1ccc(NC(=O)C(C)OC(=O)c2ccccc2NS(=O)(=O)c2cccs2)cc1 (stereo not drawn)	-	-	-	-	-	-	.	.
Cc1ccc(-c2onc(C)c2C)cc1S(=O)(=O)N1CCOc2ccccc21	.	-	-	-	-	-9.81	126.0	0.146
COc1ccc(/C=N/NC(=O)c2cccs2)c2ccccc12	.	-	-	-	-	-11	115	0.15
Clc1ccc(C2Nc3ccccc3-n3cccc32)cc1 (stereo not drawn)	-	-	-	-	-	-12.7	114.0	0.156
Cn1nc(C(F)(F)F)c(/C=N/OC(=O)c2ccccc2)c1Sc1ccc(Cl)cc1	-	-	-	-	-	-	.	.
COC(=O)c1ccc(N2CCCCC2)c(NC(=O)c2ccco2)c1	.	-	-	-	-	-	.	.
COC(=O)CCC(NS(=O)(=O)OCC(Cl)(Cl)Cl)c1ccccc1 (stereo not drawn)	.	-	-	-	-	-	.	.
COc1cccc(NC(=O)Nc2nc(SC)ns2)c1	.	-	-	-	-	-	.	.
Cc1ccc(OCCOC(=O)c2c(-c3ccccc3)noc2C)cc1	.	-	-	-	-6.7	-8.8	101	-
COc1cccc(CN(C)Cc2cc(=O)oc3c(C)c(C)ccc23)c1	.	-	-	-	-	-11	125	0.14
Cc1scc(-c2n[nH]c(=S)n2Cc2ccccc2)c1C	-	-	-	-	-	-	.	.
CC(OC(=O)CN1C(=O)NC2(CCCC2)C1=O)C(=O)Nc1cccc(Cl)c1 (stereo not drawn)	.	-	-	-	-	-	.	.
COCCn1c(CN2CCN(C(=O)c3ccco3)CC2)nc2c1c(=O)n(C)c(=O)n2C	.	-	-	-	-	-	.	.
COC1(OC)C(/C=C/c2ccc(C)cc2)C(C#N)(C#N)C1(OC)OC (stereo not drawn)	-	-	-	-	-	-10.4	133.3	0.145
SMILES	Cl transport mod	KCNQ1 block	KCNQ1 pot	hERG protect	KCNK9 block	KCNK3 block	KCNK3 confirm	KCNK3 uninduced
COc1ccc(CCC(=O)Nc2ccc(S(=O)(=O)Nc3nccc(C)n3)cc2)cc1	.	-	-	-	-	-	.	.
O=C(Nc1cccc(O)c1)c1cccc(NC(=O)c2cccs2)c1	.	-	-	-	-8	-13	110	-
N#CCC(CNc1ncc(C(F)(F)F)cc1Cl)OC(=O)c1ccc(Cl)cc1Cl (stereo not drawn)	.	-	-	-	-	-9.5	102	0.16
CC1=CC2=NC(=O)/C(=C\c3cccn3CCOc3ccccc3C)C(=N)N2O1	-	-	-	-	-	-8.9	115	0.16
CCN1C(=O)/C(=C2\SC(=S)N(CC3CCCO3)C2=O)c2ccccc21 (stereo not drawn)	-	.	.	.	.	.	.	.
CCOC(=O)/C(N=Nc1c(C)n(C)n(-c2ccccc2)c1=O)=C(/O)c1ccccc1	-	-	-	-	-	-8.9	109	-
O=C(COC(=O)CNC(=O)C1CCCCC1)Nc1cc(C(F)(F)F)ccc1Cl	.	.	.	.	.	-	.	.
CCCOc1ccc(C2NC(=S)NC(C)=C2C(=O)c2ccccc2)cc1OC (stereo not drawn)	-	-	-	-	-	-9.8	97	-
Cc1cc(NCc2ccccc2)nc(-c2ccccc2O)n1	-	-	-	-	-	-11	133	0.13
CC(=O)NC(c1ccc2ccccc2c1)c1ccc2cccnc2c1O (stereo not drawn)	.	-	-	-	-	-	.	.
COc1cccc(-c2nn(-c3ccc(C)cc3)cc2C(=O)N2CCc3cc(OC)c(OC)cc3C2)c1	.	-	-	-	-	-9.84	103.7	0.145
CCOC(=O)C1=C(CSc2nc(CC)c(C)cc2C#N)OC(N)=C(C#N)C1c1ccccc1 (stereo not drawn)	-	-	-	-	-	-9.8	109	-
CCOc1ccc(Br)cc1S(=O)(=O)N1CCSC1	.	-	-	-	-	-9	88	-
CC1CCN(S(=O)(=O)c2cnc[nH]2)CC1	.	-	-	-	-	-	.	.
Cc1onc(-c2ccc(Cl)cc2Cl)c1-c1csc(COc2ccccc2)n1	-	-	-	-	-	-9.6	101	0.15
Cc1ccccc1CN(C)Cc1cc(=O)oc2c(C)c(C)ccc12	.	9	-	-	-	-11	118	0.14
Cc1ccc(-n2c(-c3ccccc3)c[n+]3c2CCC3)cc1	-	-	-	-	-	-	.	.
COc1ccccc1C(=O)Nc1cccc2cccnc12	.	-	-	-	-	-	.	.
Cc1cccc(/C(N)=N/OC(=O)c2cccc3ccccc23)c1	.	-	-	-	-	-9.25	91.7	-
CC1=NOC(=O)/C1=C\c1ccc(-c2ccccc2Br)o1	-	-	-	-	-	-	.	.
